An excerpt weighted towards active compounds, which were near 2.5% of everything screened.
SENP1 FRET inh = blocks the human SENP1 SUMO protease catalytic domain; inhibition, % at 10 µM; AID 624204; recombinant SENP1 catalytic domain, CyPet-SUMO1-YPet FRET cleavage; Q9P0U3; hit rate 0.21% among 360,000;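 active means inhibition at least 30% at 10 µM, raw YFP signal under a set limit, fluorescence ratio 0.5 to 1.5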;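 further: 0% = enzyme with DMSO and 100% = no enzyme wells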
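Assay system: hSENP1 catalytic domain, recombinant. Amount: SENP1 enzyme, 20 pM final. Schedule: 50 min reaction, RT, dark. Technique: FRET, CFP and YFP emission. Control set: no-enzyme wells low, DMSO-plus-enzyme wells high control.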
Beta2AR agonist = agonists of human beta-2 adrenergic receptor inducing internalization | P07550 | Am2.2-beta2AR cells, FAP receptor internalization, flow cytometry | response, % (no concentration beside the values) | hit rate 0.43% among 340,000;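 active means response above a set limit, near 3 SD of response in nonfluorescent compounds, cut at about 42% in these data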
GRK2 aptamer HTS = human GRK2 inhibition via aptamer displacement | inhibition of aptamer binding, % at 10 µM | bead flow cytometry, FAM-aptamer displacement from GRK2 | AID 488847 | P25098 | hit rate 0.59% among 330,000;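 active means inhibition of aptamer binding above 40%, roughly 3 SD of noise, on plates passing a quality check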;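 further: median bead fluorescence of bound FAM aptamer so fluorescent compounds give negative values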
ABHD5-PLIN5 inh = ABHD5-PLIN5 protein interaction inhibition | Q00G26+Q8WTS1 | Split G. princeps luciferase complementation, luminescence, 4 h | inhibition, % at 4 µM | hit rate 0.78% among 360,000;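 active means inhibition above the mean inhibition across every tested compound plus 3 SD, cut at about 22% in these data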;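 further: 0% = DMSO only wells and the 100% control is not disclosed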
NadD block = NadD (S. aureus) enzyme inhibition | purified NadD enzyme, colorimetric absorbance read-out | inhibition, % at 20 µM | hit rate 0.78% among 360,000; in the data active means inhibition above about 26%
GRK2 CP1 = confirmation of human GRK2 inhibitors displacing RNA aptamer; shares compounds with GRK2 aptamer HTS; bead-bound GRK2, FAM-aptamer displacement, flow cytometry; aptamer displacement, % at 10 µM; hit rate 4% among 2,000;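 active means aptamer displacement above 40%, near three times the noise of non-fluorescent compounds, on plates passing quality checks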;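 further: negative values mostly reflect intrinsic compound fluorescence rather than true enhancement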
FAM quench CP1 = aptamer fluorescence quenching in GRK2 counter-screen; Carboxyfluorescein RNA aptamer on beads, flow cytometry quenching; active compounds read low; fluorescence response (% of DMSO), % at 10 µM; 2,000 tested, under 10 active; AID 504580; shares compounds with GRK2 aptamer HTS;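 active means compounds that quench the bead-bound fluorescent RNA probe, cutting fluorescence to under half of the solvent control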;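 further: counterscreen run without GRK2 so only probe quenching by compound is measured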
GRK2 confirm 2 = confirmation of human GRK2 inhibitors binding RNA aptamer site; shares compounds with GRK2 aptamer HTS; bead-bound GRK2, FAM-aptamer displacement, flow cytometry; inhibition of aptamer binding, % at 10 µM; 360 tested, under 10 active;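 active means inhibition of aptamer binding above 40%, about triple the noise seen with nonglowing compounds, on plates passing quality control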;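 further: negative values mostly come from compounds that fluoresce themselves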
FAM quench SP = quenches fluorescent RNA aptamer, GRK2 hit artifact; shares compounds with GRK2 aptamer HTS; carboxyfluorescein RNA aptamer beads, flow cytometry quenching; active compounds read low; fluorescence response vs DMSO, % at 10 µM; 360 tested, under 10 active;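 active means response vs DMSO under 50%, meaning signal dropped by over half, treated as fluorescence quencher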;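 further: labelled aptamer on streptavidin beads without GRK2 as a quench counter-screen; 100% = bead fluorescence of DMSO wells and lower means quenching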
Numbers without * were called inactive; nt = no result shown.

SMILES	SENP1 FRET inh	Beta2AR agonist	GRK2 aptamer HTS	ABHD5-PLIN5 inh	NadD block	GRK2 CP1	FAM quench CP1	others
CCC(=O)N1CCc2cc(S(=O)(=O)CCC(=O)Nc3ccc(CC)cc3)ccc21	1	-14	1	0	-5	nt	nt	GRK2 confirm 2=12;FAM quench SP=99
O=C(NCc1ccco1)c1cccc(NC(=O)c2ccco2)c1	-3	-15	0	6	-7	-3	101
COc1cc2cc(CCCO)oc(=O)c2cc1OC	1	-6	1	-1	-6	nt	nt
CCNC(=O)C1(C)CCCN1C(=O)c1ccc(C#N)cc1 (centres undefined)	-1	nt	nt	3	-3	nt	nt
COCCCn1c(=N)c(C(=O)NCc2ccc3c(c2)OCO3)cc2c(=O)n3ccccc3nc21	-30	-4	0	2	8	nt	nt
CC1(C(=O)OCC(=O)Nc2cc(S(=O)(=O)N3CCOCC3)ccc2Cl)CC1(Cl)Cl (centres undefined)	1	2	nt	6	-7	nt	nt
O=C(COC(=O)Cc1ccc(Cl)cc1)NCc1ccco1	3	-7	59*	-4	-2	33	98
O=C(Nc1nnc(-c2ccccc2)o1)C1CCCN1S(=O)(=O)c1cccs1 (centres undefined)	1	4	1	0	10	nt	nt
C/C(=N\OCc1nc2ccccc2c(=O)n1/N=C/c1cc(C)cc([N+](=O)[O-])c1O)c1ccccc1	2	6	2	-9	-7	nt	nt
CCc1cc(-c2nnn(CCC3COCCO3)c2CC)cc(CC)c1-c1cn(Cc2ccc3ccccc3c2)nn1 (centres undefined)	2	nt	nt	-3	7	nt	nt
COc1cc(NC(=O)COc2ccccc2C)ccc1NC(=O)c1ccco1	2	0	51*	-1	-7	nt	nt	GRK2 confirm 2=-4;FAM quench SP=101
Cc1ccc(CNC(=O)Cc2ccc(-c3ccccc3)cc2)cc1	0	-4	0	2	1	nt	nt
COc1cc(C(C)=O)ccc1OCC(=O)Nc1ccccc1N1CCCC1	1	-8	87*	2	-1	nt	nt	GRK2 confirm 2=-23;FAM quench SP=101
COc1ccc2nc(NNC(=O)c3cc(=O)c4ccccc4o3)sc2c1	30	-10	1	-4	26	nt	nt
COc1cccc(CNC(=O)COC(=O)CCS(=O)(=O)c2ccc(C)cc2)c1	2	1	nt	7	-1	nt	nt
COc1cc(/C=N/Nc2ccc(C(=O)O)cc2)ccc1O	-1	-14	41*	0	-3	26	90
COc1ccc(NC(=O)CSc2nc(N)cc(N)n2)cc1S(=O)(=O)N1CCCCC1	3	-5	6	-14	-1	nt	nt
CCN(CC(=O)Nc1ccccc1C(F)(F)F)C(=O)c1cc(S(=O)(=O)N2CCCCCC2)ccc1OC	1	3	0	1	-6	nt	nt
O=C1c2cccc(NCCNCCO)c2C(=O)c2cccc(NCCNCCO)c21	-4	41	nt	5	4	nt	nt
O=C(NN=C1CCCC1)c1[nH]c2ccc(Br)cc2c1-c1ccccc1	nt	3	0	nt	nt	nt	nt
Cc1ccc(S(=O)(=O)Nc2ccc(O)c3ncccc23)cc1	1	1	1	1	10	nt	nt
O=C1C2C3C=CC(C3)C2S(=O)(=O)C2C3C=CC(C3)C12 (centres undefined)	-2	nt	nt	-9	-7	nt	nt
CCCNC(=O)NS(=O)(=O)c1ccc(Cl)cc1	3	1	1	1	-1	nt	nt
Cc1c(Cl)cccc1NS(=O)(=O)c1cn(C)c(=O)n(C)c1=O	3	3	59*	12	-6	-2	102
Cc1nnc(NC(=O)C2CCN(S(=O)(=O)c3cc([N+](=O)[O-])ccc3Cl)CC2)o1	0	0	1	-6	-3	nt	nt

Screening data (PubChem)
